Laboratory results from ChEMBL document CHEMBL1121727, “Synthesis and biological activity of certain derivatives of oxazinomycin and related oxadiazole nucleosides” (J Med Chem, 1981).
The source made the active and inactive calls. No cut-off for these calls is given here.

Key:
Human alphaherpesvirus 1 [1] = experiment: In vitro antiviral activity against herpes simplex virus/1(HSV/1) expressed as viral rating (VR); type: functional
Method in brief: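 Antiviral assay in KB cells against HSV type 1 over 1000 to 1 μg/mL. Inhibition of viral cytopathic effect was read after 72 h at 37 °C and scored as virus rating (VR). VR ≥ 0.5 was taken as moderate to definite activity. Ribavirin and acyclovir served as controls.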

P388 = experiment: Antitumor activity against leukemia P388 cells; Inactive; type: functional, cell-based; conditions: Mus musculus
L1210 [2] = experiment: Antitumor activity against L1210 cells; Inactive; type: functional, cell-based; conditions: Mus musculus
Human alphaherpesvirus 1 [3] = experiment: In vitro antiviral activity against herpes simplex virus/1(HSV/1) expressed as viral rating (VR); Inactive; type: functional, organism-based
Method in brief: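 Tested in vitro in KB cells infected with HSV type 1 at 1000 to 1 μg/mL. Plates were incubated 72 h at 37 °C, and inhibition of viral cytopathic effect was scored as a virus rating (VR). VR ≥ 0.5 was taken as moderate to definite activity. Ribavirin and acyclovir served as controls.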

L1210 [4] = experiment: Inhibition of RNA, DNA, and protein synthesis in L1210 cells at 8*10e-7 M.
HeLa = experiment: Antitumor activity against HeLa cells; type: functional, cell-based; conditions: Homo sapiens
L1210 [5] = experiment: Antitumor activity against L1210 cells; type: functional, cell-based; conditions: Mus musculus

Which VR (Human alphaherpesvirus 1 [1]) does the source give for `Nc1nc2c(ncn2COCCO)c(=O)[nH]1` [ACYCLOVIR] here?
The VR was 1.4.

`NC(=O)c1ncn([C@@H]2O[C@H](CO)[C@@H](O)[C@H]2O)n1` [RIBAVIRIN] was tested. Which VR (Human alphaherpesvirus 1 [1]) did it give?
Its VR is 1.2.

With `O=c1nc2c(co1)[C@@H]1O[C@H](CO)[C@@H](O)[C@@H]1O2` as the compound, how does the Activity (P388) read?
Its Activity is “inactive”.

What about the Activity (L1210 [2]) of the same compound?
Its Activity is “inactive”.

With `O=c1[nH]c(=O)n([C@H]2C[C@H](O)[C@@H](CO)O2)o1` as the compound, how does the Activity (P388) read?
Its Activity is “inactive”.

And the VR (Human alphaherpesvirus 1 [3])?
Its VR is “inactive”.

What about the Activity (L1210 [2]) of the same compound?
Its Activity is “inactive”.

With `O=c1[nH]c(=O)c([C@@H]2O[C@H](CO)[C@@H](O)[C@H]2O)co1` as the compound, how does the Inhibition (L1210 [4]) read?
Its Inhibition is 5%.

And the IC50 (HeLa)?
The IC50 was 500 nM.

What about the IC50 (L1210 [5]) of the same compound?
The IC50 was 300 nM.

For `C[C@H]1OC(c2coc(=O)[nH]c2=O)[C@H](O)[C@@H]1O` (some centres not stated), which Activity (P388) is on record?
Its Activity is “inactive”.

What about the Activity (L1210 [2]) of the same compound?
Its Activity is “inactive”.

How did the Activity (P388) turn out when `CC(=O)O[C@H]1C[C@H](c2coc(=O)[nH]c2=O)O[C@@H]1CO` was run?
Its Activity is “inactive”.

And the Activity (L1210 [2])?
The Activity was “inactive”.

`O=c1[nH]c(=O)n(C2O[C@H](CO)[C@@H](O)[C@H]2O)o1` (some centres not stated) was tested. Which Activity (P388) did it give?
The Activity was “inactive”.

What about the VR (Human alphaherpesvirus 1 [1]) of the same compound?
The VR was 0.65.

And the Activity (L1210 [2])?
The Activity was “inactive”.

How did the Activity (P388) turn out when `O=c1[nH]c(=O)c([C@@H]2O[C@H](COP(=O)(O)O)[C@@H](O)[C@H]2O)co1` was run?
The Activity was “inactive”.

And the Activity (L1210 [2])?
The Activity was “inactive”.

For `O=c1[nH]oc(=O)[nH]1`, which Activity (P388) is on record?
The Activity was “inactive”.

What about the VR (Human alphaherpesvirus 1 [3]) of the same compound?
Its VR is “inactive”.

And the Activity (L1210 [2])?
Its Activity is “inactive”.
